Data: publication PMC5652303 (European journal of medicinal chemistry, 2017)
Values joined by “and” are separate entries in the source; they are usually repeats but may differ in a detail not shown here. Equal values may be shown once.

Key:
[1] = Chemical stability of the compounds; format: physicochemical; conditions: for Hydrolysis of the acetate group: NMR, phosphate buffer pH 8 in D2O/DMSO 2:3, before addition of H2O2
49-mer DNA duplex 25 = experiment: H2O2-induced DNA interstrand cross-link; format: biochemical; conditions: for DNA ICL cross-linking yield without H2O2: no H2O2, duplex 25, pH 8 phosphate buffer; for Kinetics of ICL formation: Time of completion: phosphate buffer pH 8; for ICL formation rate constant relative to 1a: rate constants of Table 1
In short: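 The 32P-labelled strand (0.5 µM) was annealed to 1.5 equiv of complement at 65 °C for 3 min in 10 mM potassium phosphate pH 7 with 100 mM NaCl, then cooled slowly overnight. Duplex, NaCl, potassium phosphate (pH 6–8), H2O2 and compound (100 µM–2 mM, in CH3CN) were incubated 24 h; some runs went 48 h. Reactions were quenched with 90% formamide loading buffer and run on 20% denaturing PAGE with phosphorimaging. Yields were corrected for the no-H2O2 control.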

[2] = tested on: ovarian cancer SKOV3 cell; experiment: Cytotoxicity in SKOV3 cells; format: cell-based; conditions: for IC50: Homo sapiens, SK-OV-3; for Cytotoxicity (initial test): SKOV3 cells
In short: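 Cells grown in RPMI 1640 with 5% FBS and 2 mM L-glutamine, seeded at 5,000–10,000 cells/well in 384-well plates, and left 2–3 h at 37 °C, 5% CO2. Compounds were made as 20 mM DMSO stocks and serially diluted 2-fold ten times, then added at 1:100. After 48 h, viability was read by CellTiter-Glo luminescence after 10 min at room temperature. IC50 came from four-parameter nonlinear regression.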

normal lymphocytes = experiment: Viability of normal lymphocytes, annexin/PI binding assay; format: cell-based, human; conditions: healthy donors (n=2), 10 µM, 24 hours
In short: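 Lymphocytes were separated from healthy donors' peripheral blood on a Ficoll-hypaque gradient and suspended in RPMI with 10% autologous plasma. After compound exposure, the percentage of viable cells was scored by annexin V/propidium iodide binding.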

[3] = Monomer reaction with H2O2 by NMR analysis; format: physicochemical; conditions: for Disappearance of starting materials: Time of completion / Disappearance of starting materials: kobs / QM formation: Time of completion / QM formation: kobs: DMSO/deuterated phosphate buffer pH 8 (3:2), with H2O2; for Time to completion of reaction with H2O2 (oxidative deboronation): phosphate buffer pH 8 in D2O/DMSO 2:3, SI Figures S14, 15, 17, 18
[4] = tested on: H2AX phosphorylation at Ser139; experiment: DNA damage response: H2AX phosphorylation in CLL lymphocytes, flow cytometry; format: cell-based, human; conditions: 10 µM, 24 hours
In short: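 Lymphocytes were isolated from CLL patients' peripheral blood on a Ficoll-hypaque gradient and held in RPMI with 10% autologous plasma. After compound exposure, cells were washed in PBS, fixed in ice-cold 70% ethanol and stored at −20 °C. They were then permeabilised, stained with FITC anti-H2AX Ser139 antibody, and analysed by flow cytometry.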

[5] = tested on: 60 human cancer cell lines; experiment: NCI DTP in vitro cancer cell screen; format: cell-based; conditions: 10 µM, most of the 60 cell lines
In short: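 NCI DTP screen. Human tumour cell lines were grown in RPMI 1640 with 5% FBS and 2 mM L-glutamine. Cells were plated in 96-well plates at 5,000–40,000 cells/well, set by each line's doubling time, and treated at a single 10 µM dose.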

breast cancer MDA-MB-468 = experiment: Cytotoxicity towards tumor cells; format: cell-based; conditions: Homo sapiens, MDA-MB-468, 48 h

COc1cc(OC)c(CBr)c(B2OC(C)(C)C(C)(C)O2)c1CBr [3a, 2-(2,6-Bis(bromomethyl)-3,5-dimethoxyphenyl)-4,4,5,5-tetramethyl-1,3,2-dioxaborolane]
Chemical stability [1]: not stable and easily decomposed even at 0 °C
DNA ICL cross-linking yield without H2O2 (49-mer DNA duplex 25; 2 mM compound, 37 °C): 17 ± 3% and 17%

COc1cc(CBr)c(B2OC(C)(C)C(C)(C)O2)c(CBr)c1 [2a, 2-(2,6-Bis(bromomethyl)-4-methoxyphenyl)-4,4,5,5-tetramethyl-1,3,2-dioxaborolane]
Chemical stability [1]: chemically stable
IC50 [2]: 5.2 µM
Kinetics of ICL formation: Time of completion (49-mer DNA duplex 25): 240 min
ICL formation rate constant relative to 1a (49-mer DNA duplex 25): 2–3 times
Toxicity to normal lymphocytes (normal lymphocytes): no significant toxicity
Disappearance of starting materials: Time of completion [3]: 42 min
Disappearance of starting materials: kobs [3]: 56.7 ± 4.3 10^−5 s^−1
QM formation: Time of completion [3]: 50 min
QM formation: kobs [3]: 38.3 ± 2.2 10^−5 s^−1
Induction of DNA damage response (H2AX phosphorylation) [4]: induction of DNA damage response
Growth percentage of most cell lines, single dose screening [5]: less than 50%

O=C(O)CCCc1ccc(N(CCCl)CCCl)cc1 [Chlorambucil, chlorambucil]
IC50 (breast cancer MDA-MB-468): 34.4 µM

COc1cc(COC(C)=O)c(B2OC(C)(C)C(C)(C)O2)c(COC(C)=O)c1 [2b, (5-Methoxy-2-(4,4,5,5-tetramethyl-1,3,2-dioxaborolan-2-yl)-1,3-phenylene)bis(methylene) diacetate]
Hydrolysis of the acetate group [1]: hydrolyzed prior to addition of H2O2
Cytotoxicity (initial test) [2]: not cytotoxic
Disappearance of starting materials: Time of completion [3]: 480 min
Disappearance of starting materials: kobs [3]: 9.1 ± 0.6 10^−5 s^−1
QM formation: Time of completion [3]: 480 min
Time to completion of reaction with H2O2 (oxidative deboronation) [3]: not finished within one hour

CC1(C)OB(c2c(CBr)cccc2CBr)OC1(C)C [1a]
IC50 [2]: 6.3 µM
DNA ICL cross-linking yield without H2O2 (49-mer DNA duplex 25; 2 mM compound, 37 °C): 0%
Kinetics of ICL formation: Time of completion (49-mer DNA duplex 25): 600 min
Toxicity to normal lymphocytes (normal lymphocytes): no significant toxicity
Disappearance of starting materials: Time of completion [3]: 60 min
Disappearance of starting materials: kobs [3]: 39.0 ± 1.5 10^−5 s^−1
QM formation: Time of completion [3]: 60 min
QM formation: kobs [3]: 9.5 ± 0.2 10^−5 s^−1
Induction of DNA damage response (H2AX phosphorylation) [4]: induction of DNA damage response

COc1c(CBr)c(B2OC(C)(C)C(C)(C)O2)c(CBr)c(OC)c1OC [4a, 2-(2,6-Bis(bromomethyl)-3,4,5-trimethoxyphenyl)-4,4,5,5-tetramethyl-1,3,2-dioxaborolane]
Chemical stability [1]: more stable than 3a
Cytotoxicity (initial test) [2]: not cytotoxic
DNA ICL cross-linking yield with H2O2 (49-mer DNA duplex 25; 2 mM compound, 2 mM H2O2, duplex 25, pH 8 phosphate buffer, 37 °C): 0%
DNA ICL cross-linking yield without H2O2 (49-mer DNA duplex 25; 2 mM compound, 37 °C): 0%
ICL yield after incubation of ICL products at pH 6 (49-mer DNA duplex 25; ICLs generated at pH 6, then incubated at pH 6, 37 °C, 24 h): remained unchanged
ICL yield after incubation of ICL products at pH 8 (49-mer DNA duplex 25; ICLs generated at pH 6, then incubated at pH 8, 37 °C, 24 h): 3.0 ± 0.5%
ICL yield of ICL products generated with 4a at pH 6 (49-mer DNA duplex 25; duplex 25, generated at pH 6, before further incubation): 16.6 ± 1.0%
DNA ICL product formation at pH 7 or higher pH (49-mer DNA duplex 25; with H2O2, pH 7 or higher): not formed

CC(=O)OCc1cccc(COC(C)=O)c1B1OC(C)(C)C(C)(C)O1 [1b, (2-(4,4,5,5-Tetramethyl-1,3,2-dioxaborolan-2-yl)-1,3-phenylene)bis(methylene) diacetate]
Hydrolysis of the acetate group [1]: hydrolyzed prior to addition of H2O2
Cytotoxicity (initial test) [2]: not cytotoxic
Disappearance of starting materials: Time of completion [3]: 240 min
Disappearance of starting materials: kobs [3]: 19.4 ± 1.2 10^−5 s^−1
QM formation: Time of completion [3]: 240 min

CC1(C)OB(c2c(CBr)cc(O)cc2CBr)OC1(C)C [5a, 3,5-Bis(bromomethyl)-4-(4,4,5,5-tetramethyl-1,3,2-dioxaborolan-2-yl)phenol]
Chemical stability [1]: relatively stable
IC50 [2]: 3.8 µM
Kinetics of ICL formation: Time of completion (49-mer DNA duplex 25): 300 min
ICL formation rate constant relative to 1a (49-mer DNA duplex 25): 2–3 times
Toxicity to normal lymphocytes (normal lymphocytes): no significant toxicity
Disappearance of starting materials: Time of completion [3]: 40 min
Disappearance of starting materials: kobs [3]: 61.7 ± 3.2 10^−5 s^−1
QM formation: Time of completion [3]: 40 min
QM formation: kobs [3]: 58.3 ± 4.3 10^−5 s^−1
Induction of DNA damage response (H2AX phosphorylation) [4]: induction of DNA damage response

CC(=O)OCc1cc(O)cc(COC(C)=O)c1B1OC(C)(C)C(C)(C)O1 [5b, (5-Hydroxy-2-(4,4,5,5-tetramethyl-1,3,2-dioxaborolan-2-yl)-1,3-phenylene)bis(methylene) diacetate]
Hydrolysis of the acetate group [1]: hydrolyzed prior to addition of H2O2
Disappearance of starting materials: Time of completion [3]: 480 min
Disappearance of starting materials: kobs [3]: 8.3 ± 0.5 10^−5 s^−1
QM formation: Time of completion [3]: 480 min
Time to completion of reaction with H2O2 (oxidative deboronation) [3]: not finished within one hour

N[C@@H](Cc1ccc(N(CCCl)CCCl)cc1)C(=O)O [Melphalan, melphalan]
IC50 (breast cancer MDA-MB-468): 48.7 µM
